Measurements reported in ChEMBL document CHEMBL1130429 (J Med Chem, 1997).

Legend:
[1] = target: T1, Sodium-dependent dopamine transporter (Rattus norvegicus, UniProt P23977); assay: Binding affinity for dopamine transporter was determined in rat striatal membrane; type: cell membranes, Striatum
[2] = target: T2, Sodium-dependent serotonin transporter (Rattus norvegicus, UniProt P31652); assay: Binding affinity for serotonin transporter was determined in rat cortical membrane; type: cell membranes
T2 sequence (P31652 whole entry): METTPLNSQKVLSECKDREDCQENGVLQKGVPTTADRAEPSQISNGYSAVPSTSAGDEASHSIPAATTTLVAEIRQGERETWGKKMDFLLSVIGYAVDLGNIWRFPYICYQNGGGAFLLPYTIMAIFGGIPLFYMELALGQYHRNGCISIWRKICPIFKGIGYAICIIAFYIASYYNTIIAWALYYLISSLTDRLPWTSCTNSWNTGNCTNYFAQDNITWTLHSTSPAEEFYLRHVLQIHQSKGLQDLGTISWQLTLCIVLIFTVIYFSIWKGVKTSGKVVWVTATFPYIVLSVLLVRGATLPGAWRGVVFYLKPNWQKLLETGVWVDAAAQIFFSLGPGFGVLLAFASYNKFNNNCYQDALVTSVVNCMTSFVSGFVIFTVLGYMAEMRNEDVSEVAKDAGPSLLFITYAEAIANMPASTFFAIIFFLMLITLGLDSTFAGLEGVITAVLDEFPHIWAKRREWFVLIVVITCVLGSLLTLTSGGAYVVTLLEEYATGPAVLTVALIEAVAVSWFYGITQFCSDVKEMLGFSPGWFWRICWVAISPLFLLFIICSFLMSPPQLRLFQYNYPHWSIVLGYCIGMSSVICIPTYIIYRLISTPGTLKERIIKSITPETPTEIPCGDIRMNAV

[3] = target: Dopamine receptor D2 and D3 (Rattus norvegicus, UniProt P19020+P61169); assay: In vitro binding affinity for D2/D3 receptors in rat striatal homogenates by [125I]NCQ298 displacement.
Sigma 2 receptor [4] = assay: Sigma 2 binding assay was done rat liver membrane, by labeling the binding site with [3H]-DTG (DuPont-NEN) in the presence of […]-pentazocine (100 nM)
In short: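 P2 membranes from male Sprague-Dawley rat liver (35 µg protein) with 3 nM [3H]DTG plus 100 nM unlabelled (+)-pentazocine to mask σ1, 50 mM Tris-HCl pH 8.0, 120 min, 25 °C; GF/B filtration; nonspecific with 5 µM DTG. IC50 in triplicate from 5-10 concentrations, Ki via Cheng-Prusoff (Kd 17.9 nM), mean ± SEM.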

Sigma 2 receptor [5] = assay: Sigma 2 binding assay was done rat liver membrane, by labeling the binding site with [3H]DTG (DuPont-NEN) in the presence of […]-pentazocine (100 nM)
[6] = target: T2, Sodium-dependent serotonin transporter; assay: Binding affinity for serotonin transporter was determined in rat cortical membrane.; type: cell membranes
[7] = target: T1, Sodium-dependent dopamine transporter; assay: Binding affinity for dopamine transporter was determined in rat striatal membrane.; type: cell membranes

T1 sequence (P23977 whole entry): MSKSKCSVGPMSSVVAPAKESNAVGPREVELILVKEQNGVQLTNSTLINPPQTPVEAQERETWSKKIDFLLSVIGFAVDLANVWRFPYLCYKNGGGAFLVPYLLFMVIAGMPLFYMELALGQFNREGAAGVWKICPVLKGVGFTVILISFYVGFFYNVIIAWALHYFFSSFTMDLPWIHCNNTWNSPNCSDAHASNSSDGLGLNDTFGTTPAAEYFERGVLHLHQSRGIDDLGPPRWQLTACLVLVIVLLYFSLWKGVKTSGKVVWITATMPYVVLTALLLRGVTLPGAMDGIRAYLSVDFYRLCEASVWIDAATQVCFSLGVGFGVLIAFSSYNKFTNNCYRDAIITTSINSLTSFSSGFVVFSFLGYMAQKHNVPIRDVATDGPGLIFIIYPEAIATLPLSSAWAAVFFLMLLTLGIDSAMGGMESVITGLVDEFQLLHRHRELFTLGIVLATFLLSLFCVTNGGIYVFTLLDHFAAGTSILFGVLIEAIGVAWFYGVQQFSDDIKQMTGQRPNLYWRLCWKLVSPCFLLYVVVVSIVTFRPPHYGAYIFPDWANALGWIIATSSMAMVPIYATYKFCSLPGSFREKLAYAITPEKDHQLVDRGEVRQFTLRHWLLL

Compound | Ki [3] [µM] | Ki (Sigma 2 receptor [4]) [µM] | Ki [7] [µM] | further results
O[C@H]1Cc2ccccc2C[C@@H]1N1C2CCC1CC(c1ccccc1)C2 (stereo partly specified) | 3.385 |  |  | Ki [1]: 1.07 µM; Ki [2]: 1.68 µM
O[C@@H](CN1CCC2(CCc3ccccc32)CC1)c1cccc(Br)c1 | > 1 | 0.0127 |  | 
CN1CC2(CCN(C[C@H](O)c3cccc(Br)c3)CC2)c2ccccc21 | > 1 |  |  | Ki (Sigma 2 receptor [5]): 0.0992 µM
CN1CC2(CCN([C@@H]3CN(Cc4ccc(F)cc4)CC[C@H]3O)CC2)c2ccccc21 | > 1 |  |  | 
OC(CN1C2CCC1CC(c1ccccc1)C2)c1ccccc1 (stereo unspecified) |  | 0.0327 |  | Ki [1]: 0.0415 µM
O[C@H]1CCN(Cc2cccc(I)c2)C[C@@H]1N1C2CCC1CC(c1ccccc1)C2 (stereo partly specified) | 1.967 | 0.275 | 1.07 | Ki [6]: 4.43 µM
OC(CN1C2CCC1CC(c1ccccc1)C2)c1ccc(Cl)c(Cl)c1 (stereo unspecified) |  | 0.0188 | 0.0236 | 
CN1CC2(CCN([C@@H]3CCCC[C@H]3O)CC2)c2ccccc21 | > 1 | 0.357 |  | 
OC(CN1C2CCC1CC(c1ccccc1)C2)c1cccc(Br)c1 (stereo unspecified) | 2.658 | 0.00987 | 0.0236 | Ki [6]: 0.027 µM
O[C@H]1CCN(Cc2ccc(F)cc2)C[C@@H]1N1C2CCC1CC(c1ccccc1)C2 (stereo partly specified) | 8.795 | 0.26 | 4.18 | Ki [6]: 9.2 µM
OC(CCCN1C2CCC1CC(c1ccccc1)C2)c1ccc(F)cc1 (stereo unspecified) |  |  |  | Ki [1]: 0.464 µM
O[C@@H]1CCN(Cc2cccc(I)c2)C[C@H]1N1CCC2(CCc3ccccc32)CC1 | > 1 |  |  | Ki (Sigma 2 receptor [5]): 0.224 µM
O[C@@H]1CCCC[C@H]1N1CCC2(CCc3ccccc32)CC1 | > 1 |  |  | Ki (Sigma 2 receptor [5]): 0.03 µM
OC(CN1C2CCC1CC(c1ccccc1)C2)c1ccccc1Br (stereo unspecified) |  | 0.00771 | 0.0673 | 
CN1CC2(CCN(C[C@H](O)Cc3ccc(Br)cc3)CC2)c2ccccc21 | > 1 |  |  | Ki (Sigma 2 receptor [5]): 0.0229 µM
O[C@H]1CCCC[C@@H]1N1C2CCC1CC(c1ccccc1)C2 (stereo partly specified) | > 38 | 0.118 |  | Ki [1]: 2.81 µM; Ki [2]: 3.42 µM
OC(CN1C2CCC1CC(c1ccccc1)C2)c1c(Cl)cccc1Cl (stereo unspecified) |  | 0.0159 | 0.042 | 
OC(CN1C2CCC1CC(c1ccccc1)C2)c1ccc(Br)cc1 (stereo unspecified) | 5.092 | 0.0113 | 0.0738 | Ki [6]: 0.0301 µM
CN1CC2(CCN([C@@H]3Cc4ccccc4C[C@H]3O)CC2)c2ccccc21 | > 1 |  |  | 
O=C(CN1C2CCC1CC(c1ccccc1)C2)c1ccc(F)cc1 (stereo unspecified) |  | 0.0733 | 0.222 | 
OC(Cc1ccc(Br)cc1)CN1C2CCC1CC(c1ccccc1)C2 (stereo unspecified) | 1.49 | 0.00495 |  | Ki [1]: 0.306 µM; Ki [2]: 0.234 µM
O[C@H](Cc1ccc(Br)cc1)CN1CCC2(CCc3ccccc32)CC1 | > 1 |  |  | Ki (Sigma 2 receptor [5]): 0.0088 µM
CN1CC2(CCN([C@@H]3CN(Cc4cccc(I)c4)CC[C@H]3O)CC2)c2ccccc21 | > 1 |  |  | Ki (Sigma 2 receptor [5]): 0.139 µM
O=C(CCCN1C2CCC1CC(c1ccccc1)C2)c1ccc(F)cc1 (stereo unspecified) | 0.0163 | 0.0154 | 0.129 | Ki [6]: 0.0886 µM
O=C(CCCN1CCC2(CCc3ccccc32)CC1)c1ccc(F)cc1 |  |  |  | Ki (Sigma 2 receptor [5]): 0.0033 µM
CN1CC2(CCN(CCCC(=O)c3ccc(F)cc3)CC2)c2ccccc21 | 0.0565 | 0.0608 |  | 
O[C@@H]1CCN(Cc2ccc(F)cc2)C[C@H]1N1CCC2(CCc3ccccc32)CC1 | > 1 |  |  | Ki (Sigma 2 receptor [5]): 0.067 µM
O[C@@H]1Cc2ccccc2C[C@H]1N1CCC2(CCc3ccccc32)CC1 | > 1 |  |  | 
